According to ChEMBL document CHEMBL1150348, “Design and synthesis of FAJANU: a de novo C(2) symmetric cyclopeptide family” (2008):
Where a SMILES comes first, the peptide text is derived from it. Bridges are numbered along the chain shown (N, C = ends). Roman numbers before positions name the chains, in order. [ ]: non-standard residue; d: D form. The star is where a group is joined. Quinoxaline2carbonyl = O=C(c1cnc2ccccc2n1)*; Quinaldoyl(3-OH) = O=C(c1nc2ccccc2cc1O)*; Quinaldoyl = O=C(c1ccc2ccccc2n1)*; NMeF = CN[C@@H](Cc1ccccc1)C(=O)O; NMeL = CN[C@@H](CC(C)C)C(=O)O; X1 = O=C(c1cc(=O)c2ccccc2o1)*; NMeA = CN[C@@H](C)C(=O)O; Orn = NCCC[C@H](N)C(=O)O; Dap = NC[C@H](N)C(=O)O; Sar = CNCC(=O)O

What was measured:
Type in all cases: functional
HT-29 = assay: Cytotoxicity against human HT29 cells after 72 hrs by SRB assay; conditions: HT-29, 72 h
Method in brief: (§1)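 SRB colorimetric growth assay: cells seeded at 5 × 10^3 cells/well in RPMI, grown drug-free 18 h to attach, then samples added (dissolved in DMSO–H2O 3:7) for 72 h exposure. Fixed with cold 50% TCA 60 min at 4 °C, stained with 0.4% SRB in 1% acetic acid 10 min at room temperature, washed, bound dye solubilized in Tris, absorbance read at 490 nm; GI50 derived.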

A549 = assay: Cytotoxicity against human A549 cells after 72 hrs by SRB assay; conditions: A549, 72 h; method in brief: as §1
MDA-MB-231 = assay: Cytotoxicity against human MDA-MB-231 cells after 72 hrs by SRB assay; conditions: MDA-MB-231, 72 h; method in brief: as §1

Row | SMILES | GI50 (HT-29) [nM] | GI50 (A549) [nM] | GI50 (MDA-MB-231) [nM]
1 | CC(C)C[C@H]1C(=O)N(C)CC(=O)N(C)[C@@H](Cc2ccccc2)C(=O)NC[C@H](NC(=O)c2ccc3ccccc3n2)C(=O)N(C)[C@@H](CC(C)C)C(=O)N(C)CC(=O)N(C)[C@@H](Cc2ccccc2)C(=O)NC[C@H](NC(=O)c2ccc3ccccc3n2)C(=O)N1C (I: Quinaldoyl-[Dap][NMeL][Sar][NMeF] / II: Quinaldoyl-[Dap][NMeL][Sar][NMeF]; amide I:1-II:C, I:C-II:1) | 4080 | 4160 | –
2 | CC(C)C[C@H]1C(=O)N(C)CC(=O)N(C)[C@@H](C)C(=O)NC[C@H](NC(=O)c2ccc3ccccc3n2)C(=O)N(C)[C@@H](CC(C)C)C(=O)N(C)CC(=O)N(C)[C@@H](C)C(=O)NC[C@H](NC(=O)c2ccc3ccccc3n2)C(=O)N1C (I: Quinaldoyl-[Dap][NMeL][Sar][NMeA] / II: Quinaldoyl-[Dap][NMeL][Sar][NMeA]; amide I:1-II:C, I:C-II:1) | 3530 | – | 5340
3 | CC(C)C[C@@H](C(=O)N[C@H]1COC(=O)[C@H](Cc2ccccc2)N(C)C(=O)[C@H](CC(C)C)N(C)C(=O)[C@@H](NC(=O)[C@H](CC(C)C)N(C)C)COC(=O)[C@H](Cc2ccccc2)N(C)C(=O)[C@H](CC(C)C)N(C)C1=O)N(C)C | 640 | 2900 | 1230
4 | CC(C)C[C@H]1C(=O)NC[C@H](NC(=O)c2cnc3ccccc3n2)C(=O)N(C)[C@@H](CC(C)C)C(=O)N(C)CC(=O)N(C)[C@@H](CC(C)C)C(=O)NC[C@H](NC(=O)c2cnc3ccccc3n2)C(=O)N(C)[C@@H](CC(C)C)C(=O)N(C)CC(=O)N1C (I: Quinoxaline2carbonyl-[Dap][NMeL][Sar][NMeL] / II: Quinoxaline2carbonyl-[Dap][NMeL][Sar][NMeL]; amide I:1-II:C, I:C-II:1) | 1230 | 1410 | 1670
5 | CC(C)C[C@H]1C(=O)NC[C@H](NC(=O)c2ccc3ccccc3n2)C(=O)N(C)[C@@H](CC(C)C)C(=O)N(C)CC(=O)N(C)[C@@H](CC(C)C)C(=O)NC[C@H](NC(=O)c2ccc3ccccc3n2)C(=O)N(C)[C@@H](CC(C)C)C(=O)N(C)CC(=O)N1C (I: Quinaldoyl-[Dap][NMeL][Sar][NMeL] / II: Quinaldoyl-[Dap][NMeL][Sar][NMeL]; amide I:1-II:C, I:C-II:1) | 500 | 570 | 640
6 | CC(C)C[C@H]1C(=O)NC[C@H](NC(=O)c2ccc3ccccc3n2)C(=O)N(C)[C@@H](CC(C)C)C(=O)NCC(=O)N(C)[C@@H](CC(C)C)C(=O)NC[C@H](NC(=O)c2ccc3ccccc3n2)C(=O)N(C)[C@@H](CC(C)C)C(=O)NCC(=O)N1C (I: Quinaldoyl-[Dap][NMeL]G[NMeL] / II: Quinaldoyl-[Dap][NMeL]G[NMeL]; amide I:1-II:C, I:C-II:1) | 620 | 1180 | 550
7 | CC(C)C[C@@H](C(=O)N[C@H]1CNC(=O)[C@H](Cc2ccccc2)N(C)C(=O)[C@H](CC(C)C)N(C)C(=O)[C@@H](NC(=O)[C@H](CC(C)C)N(C)C)CNC(=O)[C@H](Cc2ccccc2)N(C)C(=O)[C@H](CC(C)C)N(C)C1=O)N(C)C | 650 | 2860 | 710
8 | CC(C)C[C@H]1C(=O)NCCCC[C@H](NC(=O)c2ccc3ccccc3n2)C(=O)N(C)[C@@H](CC(C)C)C(=O)N(C)CC(=O)N(C)[C@@H](CC(C)C)C(=O)NCCCC[C@H](NC(=O)c2ccc3ccccc3n2)C(=O)N(C)[C@@H](CC(C)C)C(=O)N(C)CC(=O)N1C (I: Quinaldoyl-K[NMeL][Sar][NMeL] / II: Quinaldoyl-K[NMeL][Sar][NMeL]; amide I:1-II:C, I:C-II:1) | – | 3940 | –
9 | CC(C)C[C@H]1C(=O)NC[C@H](NC(=O)c2nc3ccccc3cc2O)C(=O)N(C)[C@@H](CC(C)C)C(=O)N(C)CC(=O)N(C)[C@@H](CC(C)C)C(=O)NC[C@H](NC(=O)c2nc3ccccc3cc2O)C(=O)N(C)[C@@H](CC(C)C)C(=O)N(C)CC(=O)N1C (I: {Quinaldoyl(3-OH)}-[Dap][NMeL][Sar][NMeL] / II: {Quinaldoyl(3-OH)}-[Dap][NMeL][Sar][NMeL]; amide I:1-II:C, I:C-II:1) | 3430 | 2400 | –
10 | CC(C)C[C@H]1C(=O)NC[C@H](NC(=O)c2cc(=O)c3ccccc3o2)C(=O)N(C)[C@@H](CC(C)C)C(=O)N(C)CC(=O)N(C)[C@@H](CC(C)C)C(=O)NC[C@H](NC(=O)c2cc(=O)c3ccccc3o2)C(=O)N(C)[C@@H](CC(C)C)C(=O)N(C)CC(=O)N1C (I: X1-[Dap][NMeL][Sar][NMeL] / II: X1-[Dap][NMeL][Sar][NMeL]; amide I:1-II:C, I:C-II:1) | 2910 | – | 2310
11 | CC(C)C[C@H]1C(=O)NC[C@H](NC(=O)c2ccc3ccccc3n2)C(=O)N(C)[C@@H](CC(C)C)C(=O)N(C)CC(=O)N(C)[C@@H](CC(C)C)C(=O)OC[C@H](NC(=O)c2ccc3ccccc3n2)C(=O)N(C)[C@@H](CC(C)C)C(=O)N(C)CC(=O)N1C (I: Quinaldoyl-[Dap][NMeL][Sar][NMeL] / II: Quinaldoyl-S[NMeL][Sar][NMeL]; amide I:1-II:C; ester I:C-II:1) | 1230 | 2760 | 1160
12 | CC(C)C[C@H]1C(=O)NCCC[C@H](NC(=O)c2ccc3ccccc3n2)C(=O)N(C)[C@@H](CC(C)C)C(=O)N(C)CC(=O)N(C)[C@@H](CC(C)C)C(=O)NCCC[C@H](NC(=O)c2ccc3ccccc3n2)C(=O)N(C)[C@@H](CC(C)C)C(=O)N(C)CC(=O)N1C (I: Quinaldoyl-[Orn][NMeL][Sar][NMeL] / II: Quinaldoyl-[Orn][NMeL][Sar][NMeL]; amide I:1-II:C, I:C-II:1) | 2440 | 2940 | 5800
